According to ChEMBL document CHEMBL2429850, “In vitro and in vivo effects of (-)-epigallocatechin 3-O-gallate on Leishmania amazonensis” (J Nat Prod, 2013):
The source made the active and inactive calls. The rule behind the calls is not given here.

Experiments:
Leishmania amazonensis [1] = assay: Antileishmanial activity against stationary-phase promastigotes of Leishmania amazonensis MHOM/BR/75/LTB0016 infected in BALB/c mouse assessed as reduction of lesion size at 30 mg/kg, po administered 5 times per week; assay type: functional, organism-based; parameters: dose 30 mg/kg
Procedure, shortened: (§1)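 BALB/c mice (five per group, specific pathogen-free) infected intradermally in the right ear with 2 × 106 L. amazonensis promastigotes. Compound diluted in PBS, given orally at 30 mg/kg/day once daily, five times a week, until day 52. Controls received oral sterile PBS. Meglumine antimoniate 30 mg/kg/day ip served as positive control. Lesions measured twice weekly by dial caliper. Parasite load from excised, weighed, minced ears by limiting dilution in Schneider's medium with 10% FCS; growth read after 7 days at 26 °C. n = 5 ears.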

Mus musculus [2] = assay: Toxicity in stationary-phase promastigotes of Leishmania amazonensis MHOM/BR/75/LTB0016 infected BALB/c mouse assessed as serum alanine aminotransferase level at 30 mg/kg, po administered 5 times per week; assay type: organism-based; parameters: dose 30 mg/kg, route oral; details: in vivo
Procedure, shortened: (§2)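 Infected BALB/c mice (2 × 10^6 promastigotes intradermally, ear) were dosed orally at 30 mg/kg/day in PBS, once daily, five times a week, to day 52. The PBS-treated group served as control. Serum was collected at euthanasia, and ALT, AST and creatinine were measured with colorimetric kits. n = 5.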

Mus musculus [3] = assay: Toxicity in stationary-phase promastigotes of Leishmania amazonensis MHOM/BR/75/LTB0016 infected BALB/c mouse assessed as serum aspartate aminotransferase level at 30 mg/kg, po administered 5 times per week; assay type: organism-based; parameters: dose 30 mg/kg, route oral; details: in vivo; procedure, shortened: as §2
[4] = Selectivity index, ratio of IC50 for Swiss mouse peritoneal macrophages to IC50 for intracellular amastigotes of Leishmania amazonensis MHOM/BR/75/LTB0016
Procedure, shortened: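 Ratio of the macrophage IC50 (AlamarBlue, 72 h) to the intracellular amastigote IC50 (infection index, 72 h).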

Leishmania amazonensis [5] = assay: Antileishmanial activity against stationary-phase promastigotes of Leishmania amazonensis MHOM/BR/75/LTB0016 infected in BALB/c mouse assessed as reduction of parasite burden at 30 mg/kg, po administered 5 times per week; assay type: functional, organism-based; parameters: dose 30 mg/kg; procedure, shortened: as §1
[6] = Cytotoxicity against Swiss mouse peritoneal macrophages after 72 hrs by Alamar blue assay; assay type: cell-based; details: Peritoneal macrophage cell
Procedure, shortened: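 Swiss mouse peritoneal macrophages (2 × 10^6 cells/mL) adhered 1 h at 37 °C, 5% CO2; nonadherent cells washed off. Exposed to compound (3 to 3000 μM) for 72 h, washed, then AlamarBlue (10% v/v) for 12 h at 37 °C. Absorbance read at 570 nm. IC50 by logarithmic regression. 0.1% Triton X-100 lysis as positive control; PBS vehicle control; three independent experiments.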

Leishmania amazonensis [7] = assay: Antileishmanial activity against intracellular amastigotes of Leishmania amazonensis MHOM/BR/75/LTB0016 infected in Swiss mouse peritoneal macrophages assessed as inhibition of infection index after 72 hrs by light microscopic analysis; assay type: functional, organism-based
Procedure, shortened: (§3)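 Peritoneal macrophages from Swiss mice (6−8 weeks), plated in RPMI at 2 × 10^6 cells/mL, infected with L. amazonensis promastigotes (MOI 3.0) for 3 h at 37 °C, 5% CO2; free parasites washed off. Infected cells incubated with compound (3, 6, and 12 μM) or PBS vehicle for 72 h. Light microscopy, ≥200 cells per coverslip in duplicate. Infection index = % infected macrophages × amastigotes/total macrophages. IC50 by logarithmic regression. Three independent experiments; pentamidine (12 μM) reference.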

Mus musculus [8] = assay: Toxicity in stationary-phase promastigotes of Leishmania amazonensis MHOM/BR/75/LTB0016 infected BALB/c mouse assessed as serum creatinine level at 30 mg/kg, po administered 5 times per week; assay type: organism-based; parameters: dose 30 mg/kg, route oral; details: in vivo; procedure, shortened: as §2
Leishmania amazonensis [9] = assay: Antileishmanial activity against intracellular amastigotes of Leishmania amazonensis MHOM/BR/75/LTB0016 infected in Swiss mouse peritoneal macrophages assessed as growth inhibition at 12 uM after 72 hrs; assay type: functional; details: MHOM/BR/75/LTB0016, 72 h, read-out: GI; procedure, shortened: as §3
[10] = Selectivity index, ratio of CC50 for Balb/c mouse peritoneal macrophages to IC50 for promastigotes of Leishmania amazonensis IFLA/BR/1967/PH-8; assay type: functional

O=C(O[C@@H]1Cc2c(O)cc(O)cc2O[C@@H]1c1cc(O)c(O)c(O)c1)c1cc(O)c(O)c(O)c1 [EPIGALOCATECHIN GALLATE]
Activity (Leishmania amazonensis [1]): Active
Activity (Mus musculus [2]): Non-toxic
Activity (Mus musculus [3]): Non-toxic
Ratio IC50 [4]: 129.4
Activity (Leishmania amazonensis [5]): Active
IC50 [6]: 436 µM
inhibition (Leishmania amazonensis [7]): Dose-dependent effect
IC50 (Leishmania amazonensis [7]; MHOM/BR/75/LTB0016, 72 h): 1.6 µM
Activity (Mus musculus [8]): Non-toxic
inhibition of growth at 12 µM (Leishmania amazonensis [9]): 83.6%

CCCCCCCCCCCCCCCCOP(=O)([O-])OCC[N+](C)(C)C [MILTEFOSINE]
Ratio CC50/IC50 [10]: 28.9
